# Variants at the floor of the assay were thinned out.
# B1: tRNA (parent)
# chain: GUUCCGUUGGCGUAAUGGUAACGCGUCUCCCUCCUAAGGAGAAGACUGCGGGUUCGAGUCCCGUACGGAACG
# Variants of: B1
# Assay: yeast fitness relative to wild type (ratio to wild type); higher = fitter; tRNA-Arg(CCU), competitive growth, 37 C, YPD
# Method in brief: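 Genotype frequency changes were the basis for Darwinian fitness relative to wild type. The frequencies came from 100-nucleotide paired-end sequencing of gene amplicons from the start population and each end population of pooled yeast strains with tRNA-Arg(CCU) gene variants at the native locus. Competition ran in YPD at 37°C for 24 hours in six replicates, genotypes needed ≥ 100 starting reads, and estimates < 0.5 were set to 0.5.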
row,Variant,yeast fitness
1,C27U G56C,0.595
2,C27U G58A A70G,0.753
3,C27U G58C A70U,0.876
4,C27U G63A,0.867
5,C27U G67A A69U,0.692
6,C27U G67C,0.771
7,C27U G67U,0.854
8,C27U U28A A37G A57C G58C,1
9,C27U U28A U32A C34U A36C,0.554
10,C27U U28A U32A C34U A36C C55A,0.543
11,C27U U28A U32A C34U A36C C55A A65C A70C,≤ 0.5
12,C27U U28C A45C,0.773
13,C27U U28C C62U,0.625
14,C27U U28G A40C A69C,0.607
15,C27U U28G A40C C46A C49U A70U,0.695
16,C27U U28G A40C C55G A70C,≤ 0.5
17,C27U U28G A42U,0.535
18,C27U U28G C29G,≤ 0.5
19,C27U U32A C66U G67C,0.598
20,C27U U32A G52A C66U G67C,≤ 0.5
21,C27U U32C,0.844

row,Variant,yeast fitness
1,C27U U32C A65U A70C,≤ 0.5
2,C27U U32C C62G,≤ 0.5
3,C27U U35A,0.771
4,C27U U35A U59C,≤ 0.5
5,C27U U35C A43C A69U,0.62
6,C27U U35C A69U,0.802
7,C27U U35G A42U,≤ 0.5
8,C27U U35G A57C A65C A70U,≤ 0.5
9,C27U U47G G50A,≤ 0.5
10,C27U U53A G67A,≤ 0.5
11,C27U U53C,0.617
12,C27U U54C,0.93
13,C27U U54G,0.581
14,C27U U54G C55U,≤ 0.5
15,C27U U59G,0.823
16,C27U U64C,0.969
17,U28A A36C,0.511
18,U28A A37C,0.657
19,U28A A37C C61G,≤ 0.5
20,U28A A37C C61G G68U,≤ 0.5
21,U28A A37G,0.658

row,Variant,yeast fitness
1,U28A A37G A40G,≤ 0.5
2,U28A A37U A69C,≤ 0.5
3,U28A A40C C46G,≤ 0.5
4,U28A A40G A65U C66U,≤ 0.5
5,U28A A40U,0.984
6,U28A A42G,0.667
7,U28A A42G C55A C66A,≤ 0.5
8,U28A A42G C60U,≤ 0.5
9,U28A A42G C66U G67C,≤ 0.5
10,U28A A42G U64A,≤ 0.5
11,U28A A43G G68C,0.642
12,U28A A43U A65U,≤ 0.5
13,U28A A45C C46A,≤ 0.5
14,U28A A45G,0.762
15,U28A A57U,0.598
16,U28A A65G,0.791
17,U28A A65U,0.642
18,U28A A69C,0.88
19,U28A A70G,0.904
20,U28A C29A,0.598
21,U28A C29A A37G,≤ 0.5

row,Variant,yeast fitness
1,U28A C29G,0.558
2,U28A C29G A36C,0.516
3,U28A C29G C31U A69U,≤ 0.5
4,U28A C29G C31U G68A,0.547
5,U28A C29G C33A A42U A70U,0.531
6,U28A C29G C33U C34G A42U,0.536
7,U28A C29G C33U C34G A42U G58A,≤ 0.5
8,U28A C29G C33U C34G C62A A69G,≤ 0.5
9,U28A C29G G51A G56A C66G,≤ 0.5
10,U28A C29G G51A G56A G67C,0.585
11,U28A C29G G68C,≤ 0.5
12,U28A C29U A45C A69C,0.541
13,U28A C30U A69C,0.57
14,U28A C30U C55A,≤ 0.5
15,U28A C31A,0.687
16,U28A C31A A36C A45G G48C,0.619
17,U28A C31A A42C A45U G48A G51A U64A,≤ 0.5
18,U28A C31A A42C A45U G51A A65U,≤ 0.5
19,U28A C31A A42C A45U G51A U64A,0.512
20,U28A C31A G51C,≤ 0.5
21,U28A C31G A57G C62U,≤ 0.5
